Series [1] deals with Liver. As to the kind of experiment: (§1) Half life in human liver microsomes. The conditions noted are these: microsomes. It is filed as ADME, microsome. For orientation: Liver microsomes are a subcellular fraction often used to study metabolism.
Series [2] concerns Liver. As to the kind of experiment: (§2) Half life in dog liver microsomes. It is filed as ADME, Canis lupus familiaris, microsome. The settings on record: microsomes.
In series [3] the target is Kappa-type opioid receptor (Cavia porcellus, UniProt P41144). As to the kind of experiment: Displacement of [3H]DPN from guinea pig kappa opioid receptor expressed in CHOK1 cell membranes. A digest of the protocol:
(§3)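 Competition binding with the radioligand [3H]-DPN on membranes from CHO-K1 cells stably transfected with human recombinant μ or δ opioid receptor or guinea pig κ opioid receptor. Affinity is reported as pKi.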
In general terms: Displacement assays read how much labelled ligand stays bound in the presence of the test substance.

Series [4] has as its target T1, Mu-type opioid receptor (Homo sapiens, UniProt P35372). Kind of series: Displacement of [3H]DPN from recombinant human mu opioid receptor expressed in CHOK1 cell membranes. An outline of the steps:
as §3

A short description of series [5]: Half life in rat liver microsomes. The format is ADME, microsome. The settings on record: liver microsomes.
For series [6], the target named is Delta-type opioid receptor (Homo sapiens, UniProt P41143). As to the kind of experiment: Displacement of [3H]DPN from recombinant human delta opioid receptor expressed in CHOK1 cell membranes. A digest of the protocol:
as §3

Series [7] addresses T1, Mu-type opioid receptor. Kind of series: Intrinsic activity at recombinant human mu opioid receptor expressed in CHOK1 cells by [35S]GTPgammaS binding assay relative to DAMGO. It is filed as functional, cell-based. A digest of the protocol: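 Membranes from CHO-K1 cells stably transfected with human recombinant μ-opioid receptor; agonist activity measured as [35S]-GTPγS binding. Maximum compound-evoked response minus basal, expressed as percentage of the maximum response evoked by DAMGO.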
(In general: GTPγS resists hydrolysis and so accumulates on activated G proteins.)

Series [8] can be described thus: as §1. It is filed as ADME, microsome. The settings on record: liver microsomes.
Series [9] is described as follows: as §2. It is filed as ADME, Canis lupus familiaris, microsome. The settings on record: liver microsomes.

These results are taken from ChEMBL document CHEMBL4020770, “Discovery of N-substituted-endo-3-(8-aza-bicyclo[3.2.1]oct-3-yl)-phenol and -phenyl carboxamide series of μ-opioid receptor antagonists” (Bioorg Med Chem Lett, 2017).

Kappa-type opioid receptor, sequence (P41144 whole entry): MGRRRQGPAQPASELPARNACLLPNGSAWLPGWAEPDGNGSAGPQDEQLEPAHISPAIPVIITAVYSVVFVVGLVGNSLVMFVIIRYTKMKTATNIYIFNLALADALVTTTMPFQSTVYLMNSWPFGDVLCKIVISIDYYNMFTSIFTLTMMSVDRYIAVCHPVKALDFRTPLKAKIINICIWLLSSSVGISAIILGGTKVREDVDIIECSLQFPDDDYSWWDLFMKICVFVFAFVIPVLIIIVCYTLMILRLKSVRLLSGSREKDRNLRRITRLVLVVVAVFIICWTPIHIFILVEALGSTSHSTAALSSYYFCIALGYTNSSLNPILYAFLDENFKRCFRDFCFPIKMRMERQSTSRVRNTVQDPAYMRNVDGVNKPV
T1 sequence (P35372 whole entry): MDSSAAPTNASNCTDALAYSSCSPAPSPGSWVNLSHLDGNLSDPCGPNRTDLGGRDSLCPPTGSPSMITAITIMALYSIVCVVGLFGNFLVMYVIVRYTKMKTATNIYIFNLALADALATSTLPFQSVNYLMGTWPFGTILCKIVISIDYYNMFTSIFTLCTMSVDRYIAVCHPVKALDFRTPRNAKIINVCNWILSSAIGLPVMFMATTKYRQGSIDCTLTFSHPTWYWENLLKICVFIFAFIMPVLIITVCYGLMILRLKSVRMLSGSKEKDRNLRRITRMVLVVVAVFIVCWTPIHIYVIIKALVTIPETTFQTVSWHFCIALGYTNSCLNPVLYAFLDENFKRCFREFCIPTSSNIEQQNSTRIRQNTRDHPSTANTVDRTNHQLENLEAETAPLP
Delta-type opioid receptor, sequence (P41143 whole entry): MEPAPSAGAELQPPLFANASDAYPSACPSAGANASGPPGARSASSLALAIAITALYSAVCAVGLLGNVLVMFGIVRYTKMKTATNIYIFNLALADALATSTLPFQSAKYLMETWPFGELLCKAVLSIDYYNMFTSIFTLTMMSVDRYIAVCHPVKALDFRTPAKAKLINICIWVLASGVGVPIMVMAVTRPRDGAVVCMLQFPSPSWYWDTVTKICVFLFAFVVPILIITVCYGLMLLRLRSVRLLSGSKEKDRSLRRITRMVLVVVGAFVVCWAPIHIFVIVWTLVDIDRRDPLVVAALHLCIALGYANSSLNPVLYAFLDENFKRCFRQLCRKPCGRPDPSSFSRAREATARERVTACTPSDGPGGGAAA

Broadly, the Ki is the dissociation constant of the complex between target and ligand, obtained from inhibition or displacement. The half-life is how long it takes for the measured level to halve. A low value points to rapid decline. For `CCCCCCCN1[C@@H]2CC[C@@H]1CC(c1cccc(O)c1)C2` (relative stereo; 17a) [listing 1 of 2 here], the t1/2 in series [1] is 10 min; in series [2], 2 min. The Ki is 0.251 nM in series [3], 0.251 nM in series [4] and 2.51 nM in series [6]. This molecule gave a half-life in [5] of 3 min.

Take `CC(C)(C)c1ccc(CN2[C@@H]3CC[C@@H]2CC(c2cccc(C(N)=O)c2)C3)cc1` (relative stereo; 28b) [listing 1 of 2 here]: in series [7], the Intrinsic activity is 73%.

For `NC(=O)c1cccc(C2C[C@H]3CC[C@H](C2)N3CCCCN2C(=O)c3ccccc3C2=O)c1` (relative stereo; 29b) [listing 1 of 2 here], the Intrinsic activity in series [7] turned out to be 75%.

As to `CC(C)(C)c1ccc(CN2[C@@H]3CC[C@@H]2CC(c2cccc(O)c2)C3)cc1` (relative stereo; 20b) [listing 1 of 2 here], the t1/2 worked out at 67 min in series [1] and 7 min in [2]. Further, the results for the Ki in series [3], in series [4] and in series [6] were 3.16 nM, 2 nM and 31.6 nM, respectively.

`CC(C)(C)c1ccc(CN2[C@@H]3CC[C@@H]2CC(c2cccc(O)c2)C3)cc1` (relative stereo; 20a) [listing 1 of 2 here]: the Intrinsic activity in [7] turned out to be 100%.

With `Oc1cccc(C2C[C@H]3CC[C@H](C2)N3CCCOc2ccccc2)c1` (relative stereo; 19a) [listing 1 of 2 here], in series [7], the Intrinsic activity came out at 9%.

As to `CCCCCCCN1[C@@H]2CC[C@@H]1CC(c1cccc(C(N)=O)c1)C2` (some centres not stated), in series [7], the Intrinsic activity stood at 38%.

`CCCCCCCN1[C@@H]2CC[C@@H]1CC(c1cccc(O)c1)C2` (relative stereo; 17b): the Intrinsic activity in series [7] came out at 62%.

On to `Oc1cccc(C2C[C@H]3CC[C@H](C2)N3CCCc2ccccc2)c1` (relative stereo; 12b) [listing 1 of 2 here], for which the Intrinsic activity in series [7] turned out to be 64%.

For `Oc1cccc(C2C[C@H]3CC[C@H](C2)N3CCCc2ccccc2)c1` (relative stereo; 12a), the Intrinsic activity in series [7] stood at 22%.

As for `CC(C)(C)c1ccc(CN2[C@@H]3CC[C@@H]2CC(c2cccc(C(N)=O)c2)C3)cc1` (relative stereo; 28a), the Intrinsic activity in series [7] worked out at 92%.

`NC(=O)c1cccc(C2C[C@H]3CC[C@H](C2)N3Cc2c(F)cccc2F)c1` (relative stereo; 26a): in [7], the Intrinsic activity came out at 26%.

Turning to `NC(=O)c1cccc(C2C[C@H]3CC[C@H](C2)N3CCCCN2C(=O)c3ccccc3C2=O)c1` (relative stereo; 29a), the Intrinsic activity in [7] was determined as 0%.

For `Oc1cccc(C2C[C@H]3CC[C@H](C2)N3Cc2c(F)cccc2F)c1` (relative stereo; 18b) [listing 1 of 2 here], the Intrinsic activity in [7] was 48%.

On to `Oc1cccc(C2C[C@H]3CC[C@H](C2)N3CCCOc2ccccc2)c1` (relative stereo; 19a) [listing 2 of 2 here], for which the half-life came to 25 min in series [8] and 2 min in series [5]. This molecule also displayed a t1/2 in [2] of 9 min. For the same molecule, the Ki is 0.251 nM in series [3], 0.1 nM in [4] and 1.58 nM in [6].

In the case of `Oc1cccc(C2CC3CCC(C2)N3CCCc2ccccc2)c1` (mixture of isomers), the results for the Ki in series [4] and in [6] were 0.158 nM and 1.26 nM, respectively. Moreover, in series [7], the Intrinsic activity is 22%.

On to `O=C(CN1[C@@H]2CC[C@@H]1CC(c1cccc(O)c1)C2)C1CCCCC1` (relative stereo; 22a), for which the Intrinsic activity in series [7] was 33%.

Take `O=C1c2ccccc2C(=O)N1CCCCN1[C@@H]2CC[C@@H]1CC(c1cccc(O)c1)C2` (relative stereo; 21b): the Intrinsic activity in series [7] amounted to 97%.

Consider `Oc1cccc(C2C[C@H]3CC[C@H](C2)N3CCCOc2ccccc2)c1` (relative stereo; 19b) [listing 1 of 2 here], for which the t1/2 in series [1] worked out at 20 min; in series [2], 2 min. In addition, the Ki was 20 nM in series [3], 3.16 nM in series [4] and 63.1 nM in series [6].

For the molecule `O=C(CN1[C@@H]2CC[C@@H]1CC(c1cccc(O)c1)C2)C1CCCCC1` (relative stereo; 22b) [listing 1 of 2 here], the t1/2 in [1] stood at 13 min. Besides, the Ki was 0.794 nM in series [3], 2 nM in series [4] and 20 nM in series [6].

Turning to `CCCCCCCN1[C@@H]2CC[C@@H]1CC(c1cccc(O)c1)C2` (relative stereo; 17a) [listing 2 of 2 here], the Intrinsic activity in series [7] worked out at 26%.

For `Oc1cccc(C2C[C@H]3CC[C@H](C2)N3CC(O)Cc2ccccc2)c1` (relative stereo; 23b) [listing 1 of 2 here], the Intrinsic activity in series [7] stood at 36%.

For the molecule `O=C(CN1[C@@H]2CC[C@@H]1CC(c1cccc(O)c1)C2)C1CCCCC1` (relative stereo; 22b) [listing 2 of 2 here], the Intrinsic activity in series [7] was 57%.

With `Oc1cccc(C2C[C@H]3CC[C@H](C2)N3Cc2c(F)cccc2F)c1` (relative stereo; 18a) [listing 1 of 2 here], the Intrinsic activity in series [7] stood at 36%.

On to `NC(=O)c1cccc(C2C[C@H]3CC[C@H](C2)N3CCCOc2ccccc2)c1` (some centres not stated) [listing 1 of 2 here], for which the Intrinsic activity in [7] was found to be 95%.

`NC(=O)c1cccc(C2C[C@H]3CC[C@H](C2)N3CC(=O)C2CCCCC2)c1` (relative stereo; 30a) [listing 1 of 2 here]: in series [7], the Intrinsic activity was found to be 41%.

As to `NC(=O)c1cccc(C2C[C@H]3CC[C@H](C2)N3CCCc2ccccc2)c1` (relative stereo; 24a), the Intrinsic activity in series [7] worked out at 24%.

Consider `NC(=O)c1cccc(C2C[C@H]3CC[C@H](C2)N3CCCc2ccccc2)c1` (relative stereo; 24b), for which the Intrinsic activity in [7] amounted to 48%.

For `Oc1cccc(C2C[C@H]3CC[C@H](C2)N3Cc2c(F)cccc2F)c1` (relative stereo; 18a) [listing 2 of 2 here], the t1/2 in series [1] was determined as 29 min. For the same molecule, the half-life in [9] is 20 min; in [5], 2 min. Further, the figures for the Ki in series [3], in series [4] and in series [6] were 5.01 nM, 15.8 nM and 158 nM, respectively.

As to `NC(=O)c1cccc(C2C[C@H]3CC[C@H](C2)N3CCCOc2ccccc2)c1` (some centres not stated) [listing 2 of 2 here], the t1/2 in series [2] worked out at 6 min. Moreover, the results for the Ki in series [3], in [4] and in [6] were 31.6 nM, 6.31 nM and 100 nM, respectively.

For `NC(=O)c1cccc(C2C[C@H]3CC[C@H](C2)N3CCCOc2ccccc2)c1` (relative stereo), the Intrinsic activity in series [7] came out at 0%.

Molecule `Oc1cccc(C2C[C@H]3CC[C@H](C2)N3CC(O)Cc2ccccc2)c1` (relative stereo; 23a) [listing 1 of 2 here] displayed a t1/2 in [1] of 32 min. Moreover, the half-life in series [9] and in series [5] was 2 min in each case. Besides, the values for the Ki in series [4] and in series [6] were 0.251 nM and 6.31 nM, respectively.

Consider `CCCCCCCN1[C@@H]2CC[C@@H]1CC(c1cccc(C(N)=O)c1)C2` (relative stereo), for which the Intrinsic activity in series [7] was found to be 28%.

Regarding `Oc1cccc(C2C[C@H]3CC[C@H](C2)N3Cc2c(F)cccc2F)c1` (relative stereo; 18b) [listing 2 of 2 here], the t1/2 was determined as 75 min in series [1] and 13 min in series [2]. The Ki is 126 nM in series [3], 631 nM in [4] and 2510 nM in [6].

As for `Oc1cccc(C2C[C@H]3CC[C@H](C2)N3CCCOc2ccccc2)c1` (relative stereo; 19b) [listing 2 of 2 here], the Intrinsic activity in series [7] is 85%.

For the molecule `NC(=O)c1cccc(C2C[C@H]3CC[C@H](C2)N3CC(O)Cc2ccccc2)c1` (relative stereo), the Intrinsic activity in series [7] was 3%.

Consider `NC(=O)c1cccc(C2C[C@H]3CC[C@H](C2)N3Cc2c(F)cccc2F)c1` (relative stereo; 26b), for which, in series [7], the Intrinsic activity turned out to be 19%.

In the case of `CC(C)(C)c1ccc(CN2[C@@H]3CC[C@@H]2CC(c2cccc(C(N)=O)c2)C3)cc1` (relative stereo; 28b) [listing 2 of 2 here], the Ki in series [3] was 31.6 nM; in series [4] it was 10 nM; in [6] it was 200 nM.

`Oc1cccc(C2C[C@H]3CC[C@H](C2)N3CC(O)Cc2ccccc2)c1` (relative stereo; 23b) [listing 2 of 2 here]: in [1], the t1/2 is reported as > 90 min. Moreover, the results for the Ki in [3], in series [4] and in [6] were 20 nM, 10 nM and 251 nM, respectively.

For `NC(=O)c1cccc(C2C[C@H]3CC[C@H](C2)N3CC(O)Cc2ccccc2)c1` (stereo in doubt; 31b), the Intrinsic activity in [7] is 39%.

Turning to `O=C1c2ccccc2C(=O)N1CCCCN1[C@@H]2CC[C@@H]1CC(c1cccc(O)c1)C2` (relative stereo; 21a), in series [7], the Intrinsic activity is 26%.

Molecule `CC(C)(C)c1ccc(CN2[C@@H]3CC[C@@H]2CC(c2cccc(O)c2)C3)cc1` (relative stereo; 20a) [listing 2 of 2 here] gave a t1/2 in series [1] of 16 min. The results for the half-life in series [9] and in [5] were 5 min and 2 min, respectively. Also, the Ki in [3] was 0.1 nM; in series [4], 0.1 nM; in series [6], 0.501 nM.

Consider `NC(=O)c1cccc(C2C[C@H]3CC[C@H](C2)N3CC(=O)C2CCCCC2)c1` (relative stereo; 30a) [listing 2 of 2 here], for which the half-life was > 90 min in series [8] and 70 min in series [5]. In addition, the t1/2 in series [2] is recorded as 21 min. The Ki in series [3] was 0.1 nM; in series [4], 0.158 nM; in series [6], 2 nM.

As for `NC(=O)c1cccc(C2C[C@H]3CC[C@H](C2)N3CC(=O)C2CCCCC2)c1` (relative stereo; 30b), the Intrinsic activity in series [7] stood at 93%.

With `CC(C)(C)c1ccc(CN2[C@@H]3CC[C@@H]2CC(c2cccc(O)c2)C3)cc1` (relative stereo; 20b) [listing 2 of 2 here], the Intrinsic activity in series [7] was 97%.

`NC(=O)c1cccc(C2C[C@H]3CC[C@H](C2)N3CCCCN2C(=O)c3ccccc3C2=O)c1` (relative stereo; 29b) [listing 2 of 2 here] yielded a t1/2 in [2] of 11 min. Further, the values for the Ki in series [4] and in [6] were 31.6 nM and 200 nM, respectively.

`Oc1cccc(C2C[C@H]3CC[C@H](C2)N3CC(O)Cc2ccccc2)c1` (relative stereo; 23a) [listing 2 of 2 here]: the Intrinsic activity in series [7] was found to be 1%.

In series [1], `Oc1cccc(C2C[C@H]3CC[C@H](C2)N3CCCc2ccccc2)c1` (relative stereo; 12b) [listing 2 of 2 here] registered a t1/2 of 27 min. In addition, the Ki in series [3] is 7.94 nM; in series [4], 5.01 nM; in [6], 63.1 nM.
